Data taken from ChEMBL document CHEMBL3112425, “Design, synthesis, and structure-activity relationship studies of a potent PACE4 inhibitor” (J Med Chem, 2014).
Square brackets hold non-standard residues; d marks the D form. Peptide text beside a SMILES is read from it. * marks the point of attachment. NH(4-amidinobenzyl) = N=C(N)c1ccc(CN*)cc1; Nle = CCCC[C@H](N)C(=O)O

Assays:
PC-3 [1] = experiment: Cytotoxicity against human PC3 cells up to 350 uM after 72 hrs by MTT assay; format: functional
How it was run: (§1)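 Prostate cancer cells were kept in RPMI 1640 at 37 °C, 5% CO2, with 5% FBS for DU145 and 10% FBS for LNCaP and PC3. After 24 h, medium was changed and peptides added at various concentrations, up to 350 μM. Viability was read by MTT after 72 h treatment. IC50 from dose–response curves, triplicate, mean ± SEM.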

LNCaP [2] = experiment: Cytotoxicity against human LNCAP cells up to 350 uM after 72 hrs by MTT assay; format: functional; how it was run: as §1
[3] = Acute toxicity in human DU145 cells assessed as cell death/lysis at 100 uM after 4 hrs by LDH assay; format: cell-based, DU-145; settings: read-out: INH
How it was run: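 DU145 cells (RPMI 1640, 5% FBS, 37 °C, 5% CO2) plated; 24 h later peptides added at 100 μM. After 4 h, release of lactate dehydrogenase into the medium was quantified enzymatically with a commercial LDH cytotoxicity kit as the measure of acute membrane damage/lysis.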

DU-145 [4] = experiment: Cytotoxicity against human DU145 cells after 72 hrs by MTT assay; format: functional, cell-based; settings: DU-145, 72 h; how it was run: as §1
[5] = molecular target: T1, Proprotein convertase subtilisin/kexin type 6 (Homo sapiens, UniProt P29122); experiment: Inhibition of human recombinant PACE4 expressed in drosophila schneider 2 cells using pyroGlu-Arg-Thr-Lys-Arg-AMC as substrate after 1 hr
T1 sequence (P29122 whole entry): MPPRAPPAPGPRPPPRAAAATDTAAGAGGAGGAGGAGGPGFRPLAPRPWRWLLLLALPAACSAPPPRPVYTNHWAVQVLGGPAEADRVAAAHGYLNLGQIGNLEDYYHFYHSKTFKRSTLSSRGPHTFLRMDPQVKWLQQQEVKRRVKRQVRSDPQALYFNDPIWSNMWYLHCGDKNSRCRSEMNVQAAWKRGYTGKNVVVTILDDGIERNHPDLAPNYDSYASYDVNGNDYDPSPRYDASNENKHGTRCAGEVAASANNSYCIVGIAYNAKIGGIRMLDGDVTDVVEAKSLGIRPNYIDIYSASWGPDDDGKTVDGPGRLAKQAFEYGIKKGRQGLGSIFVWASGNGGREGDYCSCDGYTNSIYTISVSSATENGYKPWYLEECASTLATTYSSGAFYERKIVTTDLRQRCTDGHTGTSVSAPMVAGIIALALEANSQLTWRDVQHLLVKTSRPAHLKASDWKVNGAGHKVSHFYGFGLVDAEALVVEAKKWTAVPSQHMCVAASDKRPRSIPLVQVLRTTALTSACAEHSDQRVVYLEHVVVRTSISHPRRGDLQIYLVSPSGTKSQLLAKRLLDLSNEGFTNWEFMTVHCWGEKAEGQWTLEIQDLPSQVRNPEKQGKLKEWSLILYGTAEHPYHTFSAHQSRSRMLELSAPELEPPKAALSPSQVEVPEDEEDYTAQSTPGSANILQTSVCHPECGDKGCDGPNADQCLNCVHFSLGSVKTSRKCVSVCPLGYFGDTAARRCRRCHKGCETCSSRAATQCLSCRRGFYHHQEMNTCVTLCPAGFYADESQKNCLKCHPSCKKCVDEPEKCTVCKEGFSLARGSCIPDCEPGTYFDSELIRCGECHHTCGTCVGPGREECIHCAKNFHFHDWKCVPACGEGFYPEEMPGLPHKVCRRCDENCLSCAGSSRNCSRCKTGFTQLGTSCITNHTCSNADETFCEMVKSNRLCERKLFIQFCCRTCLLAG
How it was run: (§2)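 Human enzymes were expressed in Drosophila S2 cells and purified. Fluorogenic pyroGlu-RTKR-AMC was used at fixed concentration with varied inhibitor, 37 °C over 1 h. Buffers: furin, 100 mM Hepes pH 7.5, 1 mM CaCl2, 1 mM β-mercaptoethanol, 1.8 mg/mL BSA; PACE4 and PC7, 20 mM Bis-Tris pH 6.5, 1 mM CaCl2, 1.8 mg/mL BSA; PC2, same buffer at pH 5.7. Ki from IC50 (Cheng–Prusoff), or apparent Ki (Morrison) for tight binders. Triplicate, mean ± SD.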

Furin = Furin (Homo sapiens, UniProt P09958); experiment: Inhibition of human recombinant furin expressed in drosophila schneider 2 cells using pyroGlu-Arg-Thr-Lys-Arg-AMC as substrate after 1 hr; how it was run: as §2
Chain of Furin (P09958 whole entry): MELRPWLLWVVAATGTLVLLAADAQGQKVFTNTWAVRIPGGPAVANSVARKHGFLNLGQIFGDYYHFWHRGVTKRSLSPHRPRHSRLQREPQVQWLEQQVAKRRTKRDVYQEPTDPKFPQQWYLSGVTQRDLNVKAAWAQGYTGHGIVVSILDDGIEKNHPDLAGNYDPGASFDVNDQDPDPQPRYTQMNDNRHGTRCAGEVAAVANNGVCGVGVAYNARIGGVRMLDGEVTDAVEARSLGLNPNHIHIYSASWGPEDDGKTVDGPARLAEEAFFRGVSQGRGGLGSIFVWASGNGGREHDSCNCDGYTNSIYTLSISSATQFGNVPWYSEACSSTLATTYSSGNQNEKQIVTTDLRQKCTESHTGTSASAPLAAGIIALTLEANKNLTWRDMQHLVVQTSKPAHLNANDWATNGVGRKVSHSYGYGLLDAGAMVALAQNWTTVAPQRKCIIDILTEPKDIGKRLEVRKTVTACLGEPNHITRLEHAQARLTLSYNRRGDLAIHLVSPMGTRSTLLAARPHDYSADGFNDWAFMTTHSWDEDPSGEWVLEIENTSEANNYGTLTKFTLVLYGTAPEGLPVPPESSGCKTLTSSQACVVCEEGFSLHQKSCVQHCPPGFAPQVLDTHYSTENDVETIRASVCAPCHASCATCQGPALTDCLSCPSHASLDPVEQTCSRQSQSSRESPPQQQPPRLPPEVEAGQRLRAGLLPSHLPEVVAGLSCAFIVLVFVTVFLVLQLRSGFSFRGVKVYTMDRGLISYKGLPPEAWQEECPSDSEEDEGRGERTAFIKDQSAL

DU-145 [6] = experiment: Cellular uptake in human DU145 cells after 1 hr by propidium iodide staining-based FACS analysis; format: ADME, cell-based; settings: du-145, 1 h
How it was run: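 FITC-βAla-labelled peptides at 10 μM were given to DU145 cells for 1 h in serum-free RPMI. Cells were collected, then washed twice with 0.05% trypsin (5 min, 37 °C) to strip membrane-bound peptide. Propidium iodide (10 μg/mL, 2 min) excluded damaged cells. FACS read 10 000 events/sample as geometric mean fluorescence, against untreated-cell autofluorescence.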

[7] = Half life in CD-1 mouse plasma at 0.5 ug/uL by RP-HPLC analysis; format: ADME, cell-free
How it was run: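 Peptides at 0.5 μg/μL were incubated at 37 °C in heparinized plasma pooled from mixed-sex CD1 mice. At each time point the reaction was stopped with 1 M guanidinium-HCl, then acetonitrile, and proteins were spun out. Supernatant peptide AUC (RP-HPLC) was compared with non-incubated samples. Half-life came from a one-phase decay fit. Run ≥3 times, duplicate per time point.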

Plasma = experiment: Drug degradation in CD-1 mouse plasma at 0.5 ug/uL after 30 mins by MALDI-TOF MS analysis; format: ADME, cell-free; settings: 0.5 h
How it was run: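 For fragment mapping, 100 μg peptide was incubated in murine plasma at 37 °C. At each time point, plasma samples were quenched with 3% TFA. Proteins were precipitated with 2 volumes acetonitrile and centrifuged at 17 000g. Supernatants were analyzed by MALDI-TOF MS for C-terminally truncated fragments.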

DU-145 [8] = experiment: Cytotoxicity against human DU145 cells up to 350 uM after 72 hrs by MTT assay; format: functional; how it was run: as §1
LNCaP [9] = experiment: Cytotoxicity against human LNCAP cells after 72 hrs by MTT assay; format: functional, cell-based; how it was run: as §1
PC-3 [10] = experiment: Cytotoxicity against human PC3 cells after 72 hrs by MTT assay; format: functional, cell-based; settings: PC-3, 72 h; how it was run: as §1
[11] = molecular target: T2, Proprotein convertase subtilisin/kexin type 7 (Homo sapiens, UniProt Q16549); experiment: Inhibition of human PC7 expressed in drosophila schneider 2 cells using pyroGlu-Arg-Thr-Lys-Arg-AMC as substrate after 1 hr; how it was run: as §2
T2 sequence (Q16549 whole entry): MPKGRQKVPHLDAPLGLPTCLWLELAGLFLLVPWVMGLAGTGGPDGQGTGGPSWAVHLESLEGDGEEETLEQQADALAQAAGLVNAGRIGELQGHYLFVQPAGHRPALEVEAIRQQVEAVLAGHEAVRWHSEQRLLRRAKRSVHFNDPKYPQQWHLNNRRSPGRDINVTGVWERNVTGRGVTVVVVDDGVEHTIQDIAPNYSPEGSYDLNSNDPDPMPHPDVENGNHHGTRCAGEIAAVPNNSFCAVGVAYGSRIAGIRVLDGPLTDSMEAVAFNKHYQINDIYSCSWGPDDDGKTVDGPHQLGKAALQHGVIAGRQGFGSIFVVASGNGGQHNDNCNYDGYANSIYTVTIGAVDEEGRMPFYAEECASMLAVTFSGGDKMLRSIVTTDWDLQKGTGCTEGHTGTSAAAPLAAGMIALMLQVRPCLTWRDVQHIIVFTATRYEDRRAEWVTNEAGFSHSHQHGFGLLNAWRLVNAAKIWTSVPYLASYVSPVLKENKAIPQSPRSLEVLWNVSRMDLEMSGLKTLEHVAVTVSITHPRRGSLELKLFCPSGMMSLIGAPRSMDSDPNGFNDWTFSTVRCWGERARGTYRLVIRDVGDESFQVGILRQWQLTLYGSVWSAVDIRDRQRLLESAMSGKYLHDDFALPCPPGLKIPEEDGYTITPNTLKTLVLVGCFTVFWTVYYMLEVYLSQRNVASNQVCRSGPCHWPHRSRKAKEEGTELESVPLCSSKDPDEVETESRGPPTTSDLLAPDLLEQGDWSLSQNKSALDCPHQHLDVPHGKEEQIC

[12] = molecular target: T3, Neuroendocrine convertase 2 (Homo sapiens, UniProt P16519); experiment: Inhibition of human PC2 expressed in drosophila schneider 2 cells using pyroGlu-Arg-Thr-Lys-Arg-AMC as substrate after 1 hr; how it was run: as §2
T3 sequence (P16519 whole entry): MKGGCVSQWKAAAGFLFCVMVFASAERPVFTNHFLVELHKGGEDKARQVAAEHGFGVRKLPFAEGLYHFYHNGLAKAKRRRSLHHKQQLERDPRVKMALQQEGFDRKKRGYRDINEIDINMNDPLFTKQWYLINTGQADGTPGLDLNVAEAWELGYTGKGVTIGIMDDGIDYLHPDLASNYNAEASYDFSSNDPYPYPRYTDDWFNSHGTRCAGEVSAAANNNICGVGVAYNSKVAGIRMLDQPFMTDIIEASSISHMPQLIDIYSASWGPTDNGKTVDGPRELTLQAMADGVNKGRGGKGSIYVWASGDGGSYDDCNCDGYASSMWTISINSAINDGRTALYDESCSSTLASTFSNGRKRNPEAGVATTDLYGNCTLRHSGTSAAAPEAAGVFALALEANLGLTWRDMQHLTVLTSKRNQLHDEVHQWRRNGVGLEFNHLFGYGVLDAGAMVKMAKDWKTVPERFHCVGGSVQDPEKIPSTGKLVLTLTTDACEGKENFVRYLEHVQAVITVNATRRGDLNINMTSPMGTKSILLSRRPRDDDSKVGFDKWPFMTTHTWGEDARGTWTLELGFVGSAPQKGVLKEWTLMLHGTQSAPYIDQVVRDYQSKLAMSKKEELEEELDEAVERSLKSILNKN

Ki [5]	half-life at 0.5 ug/uL [7]	Stability (Plasma)	Ki [11]	Ki [12]	Structure (SMILES)	inhibition (INH) (PC-3 [1])	inhibition (INH) (LNCaP [2])	cytotoxicity at 4 h, 100 µM [3]	IC50 (DU-145 [4])	Ki (Furin)	Drug uptake (DU-145 [6])	inhibition (INH) (DU-145 [8])	IC50 (LNCaP [9])	IC50 (PC-3 [10])
0.385 µM					CCCC[C@H](NC(=O)[C@H](CC(C)C)NC(=O)[C@H](CC(C)C)NC(C)=O)C(=O)N[C@@H](CC(C)C)C(=O)N[C@@H](CCCNC(=N)N)C(=O)N[C@H](C(=O)N[C@@H](CCCCN)C(=O)N[C@@H](CCCNC(=N)N)C(N)=O)C(C)C (Ac-LL[Nle]LRVKR-NH2)	<50%	<50%	< 5%	190 µM	1.98 µM				
0.02 µM	5.1 h	Unstable			CC(=O)N[C@@H](CC(C)C)C(=O)N[C@@H](CC(C)C)C(=O)N[C@@H](CC(C)C)C(=O)N[C@@H](CC(C)C)C(=O)N[C@@H](CCCNC(=N)N)C(=O)N[C@H](C(=O)N[C@@H](CCCCN)C(=O)N[C@@H](CCCNC(=N)N)C(N)=O)C(C)C	<50%		< 5%			Active			
0.0031 µM	12 h	Unstable	0.0138 µM	0.00024 µM	CC(=O)N[C@@H](CC(C)C)C(=O)N[C@@H](CC(C)C)C(=O)N[C@@H](CC(C)C)C(=O)N[C@@H](CC(C)C)C(=O)N[C@@H](CCCN=C(N)N)C(=O)N[C@H](C(=O)N[C@@H](CCCCN)C(=O)NCc1ccc(C(=N)N)cc1)C(C)C (Ac-LLLLRVK-{NH(4-amidinobenzyl)})			< 5%		0.0043 µM				

Structure (SMILES)	Ki [5]	half-life at 0.5 ug/uL [7]	Stability (Plasma)	Ki [11]	Ki [12]	inhibition (INH) (PC-3 [1])	inhibition (INH) (LNCaP [2])	cytotoxicity at 4 h, 100 µM [3]	IC50 (DU-145 [4])	Ki (Furin)	Drug uptake (DU-145 [6])	inhibition (INH) (DU-145 [8])	IC50 (LNCaP [9])	IC50 (PC-3 [10])
CC(=O)N[C@H](CC(C)C)C(=O)N[C@H](CC(C)C)C(=O)N[C@H](CC(C)C)C(=O)N[C@H](CC(C)C)C(=O)N[C@@H](CCCNC(=N)N)C(=O)N[C@H](C(=O)N[C@@H](CCCCN)C(=O)N[C@@H](CCCNC(=N)N)C(N)=O)C(C)C	14 µM					<50%	<50%	< 5%		7.3 µM		<50%		
CC(=O)N[C@H](CC(C)C)C(=O)N[C@@H](CC(C)C)C(=O)N[C@@H](CC(C)C)C(=O)N[C@@H](CC(C)C)C(=O)N[C@@H](CCCN=C(N)N)C(=O)N[C@H](C(=O)N[C@@H](CCCCN)C(=O)N[C@@H](CCCN=C(N)N)C(N)=O)C(C)C	0.024 µM	8.6 h	Unstable					< 5%	70 µM	0.76 µM	Active		150 µM	190 µM
